Laboratory results reported in ChEMBL document CHEMBL1142359 (J Med Chem, 2008).
pEC50: −log10 of the molar value.

Key:
[1] = target: T1, Sodium/glucose cotransporter 2 (Homo sapiens, UniProt P31639); assay: Inhibition of human SGLT2 expressed in CHO cells assessed as inhibition of [14C]AMG accumulation; format: cell-based
T1 sequence (P31639 whole entry): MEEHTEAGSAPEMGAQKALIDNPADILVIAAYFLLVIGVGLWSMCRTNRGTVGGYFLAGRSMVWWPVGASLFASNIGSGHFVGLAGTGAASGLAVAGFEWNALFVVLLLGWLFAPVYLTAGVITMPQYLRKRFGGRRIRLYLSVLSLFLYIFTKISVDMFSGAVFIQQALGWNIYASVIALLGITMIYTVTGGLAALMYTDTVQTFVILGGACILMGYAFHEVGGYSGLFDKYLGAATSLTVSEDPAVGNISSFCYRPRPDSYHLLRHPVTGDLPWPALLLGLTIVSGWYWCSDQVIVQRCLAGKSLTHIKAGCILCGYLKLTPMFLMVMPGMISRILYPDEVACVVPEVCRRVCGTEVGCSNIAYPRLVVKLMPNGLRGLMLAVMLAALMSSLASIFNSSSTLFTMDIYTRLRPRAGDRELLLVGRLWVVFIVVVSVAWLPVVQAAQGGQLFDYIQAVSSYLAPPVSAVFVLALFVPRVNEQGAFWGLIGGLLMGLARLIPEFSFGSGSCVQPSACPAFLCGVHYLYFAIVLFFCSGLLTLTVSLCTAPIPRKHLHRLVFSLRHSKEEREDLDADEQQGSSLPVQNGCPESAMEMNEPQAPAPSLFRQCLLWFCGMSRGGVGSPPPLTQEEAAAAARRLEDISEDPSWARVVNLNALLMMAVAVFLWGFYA
Procedure, shortened: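 Radiolabeled α-methyl-D-glucopyranoside accumulation in Chinese hamster ovary cells stably expressing human or rat SGLT2. EC50 is taken as inhibition of that uptake. The assay was run in protein-free buffer, and n is given per value.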

[2] = Clearance in rat at 1 mg/kg, po after 1.7 hrs; conditions: in vivo
[3] = Elimination half life in intra arterially dosed rat; conditions: in vivo
[4] = Fraction unbound in rat serum at 10 uM
[5] = Volume of distribution at steady state in rat; conditions: in vivo
[6] = target: T2, Sodium/glucose cotransporter 2 (Rattus norvegicus, UniProt P53792); assay: Inhibition of rat SGLT2 expressed in CHO cells assessed as inhibition of [14C]AMG accumulation
T2 sequence (P53792 whole entry): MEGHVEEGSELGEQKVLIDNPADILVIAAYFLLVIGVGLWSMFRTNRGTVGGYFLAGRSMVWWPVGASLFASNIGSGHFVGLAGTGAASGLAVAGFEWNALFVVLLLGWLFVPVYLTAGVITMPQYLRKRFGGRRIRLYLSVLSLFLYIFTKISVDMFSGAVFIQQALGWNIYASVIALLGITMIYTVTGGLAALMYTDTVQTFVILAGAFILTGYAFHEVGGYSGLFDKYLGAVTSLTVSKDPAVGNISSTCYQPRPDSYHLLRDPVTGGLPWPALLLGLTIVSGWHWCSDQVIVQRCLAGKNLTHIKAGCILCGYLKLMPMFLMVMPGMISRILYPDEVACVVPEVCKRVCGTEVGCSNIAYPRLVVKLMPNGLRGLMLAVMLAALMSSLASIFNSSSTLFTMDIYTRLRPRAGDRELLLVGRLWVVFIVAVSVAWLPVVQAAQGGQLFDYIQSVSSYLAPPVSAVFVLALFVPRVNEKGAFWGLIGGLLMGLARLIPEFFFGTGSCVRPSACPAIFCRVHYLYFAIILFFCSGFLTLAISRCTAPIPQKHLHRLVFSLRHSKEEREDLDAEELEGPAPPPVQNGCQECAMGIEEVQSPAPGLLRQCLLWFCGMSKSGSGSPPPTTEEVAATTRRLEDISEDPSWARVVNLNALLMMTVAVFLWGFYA

[7] = in vivo; conditions: rat, po, 1 mg/kg
[8] = target: T3, Solute carrier family 2, facilitated glucose transporter member 1 (Homo sapiens) (UniProt P11166); conditions: 20 uM
T3 sequence (whole entry): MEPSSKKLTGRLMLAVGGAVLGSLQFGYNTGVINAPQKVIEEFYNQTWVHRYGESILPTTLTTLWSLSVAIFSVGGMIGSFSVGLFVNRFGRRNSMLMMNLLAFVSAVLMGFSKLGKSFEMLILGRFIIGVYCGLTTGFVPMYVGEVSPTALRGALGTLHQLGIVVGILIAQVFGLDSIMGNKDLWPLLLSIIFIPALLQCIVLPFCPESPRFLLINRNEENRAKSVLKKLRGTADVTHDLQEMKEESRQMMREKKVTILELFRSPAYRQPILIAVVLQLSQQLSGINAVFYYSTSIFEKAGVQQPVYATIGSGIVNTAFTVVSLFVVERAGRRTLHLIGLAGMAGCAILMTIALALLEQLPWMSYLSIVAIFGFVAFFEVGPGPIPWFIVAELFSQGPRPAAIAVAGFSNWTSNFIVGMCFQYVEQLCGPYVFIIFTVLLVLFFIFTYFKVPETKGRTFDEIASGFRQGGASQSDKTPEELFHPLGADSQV

[9] = Fraction unbound in human serum at 10 uM
[10] = Elimination half life in intra arterially dosed monkey; conditions: rhesus monkey, in vivo
[11] = target: T4, Solute carrier family 2, facilitated glucose transporter member 4 (Homo sapiens) (UniProt P14672); conditions: 20 uM
T4 sequence (whole entry): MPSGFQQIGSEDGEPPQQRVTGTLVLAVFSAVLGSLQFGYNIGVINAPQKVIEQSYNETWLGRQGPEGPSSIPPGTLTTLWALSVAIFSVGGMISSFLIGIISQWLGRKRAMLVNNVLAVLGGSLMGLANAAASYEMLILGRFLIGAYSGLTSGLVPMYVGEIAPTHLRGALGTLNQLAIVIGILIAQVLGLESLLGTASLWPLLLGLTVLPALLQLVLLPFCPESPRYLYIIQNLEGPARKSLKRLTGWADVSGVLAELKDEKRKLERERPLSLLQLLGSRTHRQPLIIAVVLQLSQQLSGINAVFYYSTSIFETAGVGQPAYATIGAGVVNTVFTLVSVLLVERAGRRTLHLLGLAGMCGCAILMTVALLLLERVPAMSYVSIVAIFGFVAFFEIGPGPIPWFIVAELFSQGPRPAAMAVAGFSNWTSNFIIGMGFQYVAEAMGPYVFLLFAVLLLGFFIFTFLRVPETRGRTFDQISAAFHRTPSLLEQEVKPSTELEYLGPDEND

[12] = Oral bioavailability in rat; conditions: in vivo
[13] = Elimination half life in intra arterially dosed dog; conditions: in vivo
[14] = Permeability across human Caco-2 cells

Structure (SMILES): COc1ccc(Cc2ccccc2O[C@@H]2O[C@H](CO)[C@@H](O)[C@H](O)[C@H]2O)cc1 [SERGLIFLOZIN A]
- pEC50 [1]: 8.04

Structure (SMILES): Cc1cc(O)c(C(=O)CCc2ccc3occc3c2)c(O[C@@H]2O[C@H](CO)[C@@H](O)[C@H](O)[C@H]2O)c1
- pEC50 [1]: 8.18

Structure (SMILES): CCNC(=O)c1c(O)c(Cc2ccc(OC)cc2)cc([C@@H]2O[C@H](CO)[C@@H](O)[C@H](O)[C@H]2O)c1O
- pEC50 [1]: 5.89

Structure (SMILES): CCOc1ccc(Cc2cc([C@@H]3O[C@H](CO)[C@@H](O)[C@H](O)[C@H]3O)ccc2Cl)cc1 [DAPAGLIFLOZIN]
- CL/F at 1.7 h [2]: 4.8 mL/min/kg
- half-life [3]: 4.6 h
- fraction unbound at 10 µM [4]: 0.03
- Vd [5]: 1.6 L/kg
- pEC50 [6]: 8.52
- Cmax at 1.7 h [7]: 600 ng/mL
- inhibition [8]: 8%
- fraction unbound at 10 µM [9]: 0.04
- half-life [10]: 3 h
- inhibition [11]: 8%
- bioavailability [12]: 84%
- half-life [13]: 7.4 h
- Papp [14]: > 15 ×10⁻⁶ cm/s
